{"source": "ChEMBL document CHEMBL3351461", "about": "“Discovery of novel, dual mechanism ERK inhibitors by affinity selection screening of an inactive kinase” (J Med Chem, 2014)", "key": {"[1]": {"biological_target": "Mitogen-activated protein kinase 1 (Mus musculus) (UniProt P63085)", "assay": "Inhibition of inactive ERK2 (mouse) coupled with human MEK1 using IMAP peptide substrate after 30 mins by coupled ERK2 assay"}, "[2]": {"biological_target": "T1, Dual specificity mitogen-activated protein kinase kinase; MEK1/2 (Homo sapiens) (UniProt P36507+Q02750)", "T1 sequence (P36507 whole entry, looked up)": "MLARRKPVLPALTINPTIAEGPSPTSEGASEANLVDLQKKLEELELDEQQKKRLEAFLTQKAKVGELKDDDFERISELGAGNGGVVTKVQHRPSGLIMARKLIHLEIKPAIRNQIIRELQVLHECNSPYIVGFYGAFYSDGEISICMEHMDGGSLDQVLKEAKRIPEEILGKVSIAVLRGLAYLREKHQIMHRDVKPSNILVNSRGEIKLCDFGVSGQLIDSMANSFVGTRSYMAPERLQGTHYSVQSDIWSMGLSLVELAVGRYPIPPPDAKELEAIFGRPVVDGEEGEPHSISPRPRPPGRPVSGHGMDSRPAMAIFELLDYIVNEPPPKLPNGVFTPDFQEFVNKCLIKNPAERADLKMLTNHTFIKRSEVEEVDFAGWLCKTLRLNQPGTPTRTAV", "T1 sequence (Q02750 whole entry, looked up)": "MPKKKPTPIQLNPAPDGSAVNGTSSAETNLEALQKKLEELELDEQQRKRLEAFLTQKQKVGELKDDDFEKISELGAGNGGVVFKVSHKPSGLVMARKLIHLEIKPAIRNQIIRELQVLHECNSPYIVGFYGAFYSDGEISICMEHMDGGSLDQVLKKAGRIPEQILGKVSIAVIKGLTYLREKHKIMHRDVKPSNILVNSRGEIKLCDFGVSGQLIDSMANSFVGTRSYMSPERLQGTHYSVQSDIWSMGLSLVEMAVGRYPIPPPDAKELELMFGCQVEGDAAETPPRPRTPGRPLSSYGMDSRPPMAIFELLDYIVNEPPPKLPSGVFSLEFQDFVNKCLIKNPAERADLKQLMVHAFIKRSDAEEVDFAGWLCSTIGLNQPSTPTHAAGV", "assay": "Binding affinity to unphosphorylated MEK (unknown origin) by temperature dependent fluorescence (TdF) assay"}, "[3]": {"biological_target": "Interleukin-1 receptor-associated kinase 4 (Homo sapiens, UniProt Q9NWZ3)", "assay": "Inhibition of IRAK4 (unknown origin)"}, "[4]": {"biological_target": "T1, Dual specificity mitogen-activated protein kinase kinase; MEK1/2 (Homo sapiens)", "assay": "Binding affinity to phosphorylated MEK (unknown origin) by temperature dependent fluorescence (TdF) assay"}, "[5]": {"biological_target": "Testis-specific serine/threonine-protein kinase 2 (Homo sapiens, UniProt Q96PF2)", "assay": "Inhibition of TSSK2 (unknown origin)"}, "[6]": {"biological_target": "Mitogen-activated protein kinase 11 (Homo sapiens, UniProt Q15759)", "assay": "Inhibition of p38beta (unknown origin)"}, "[7]": {"biological_target": "Inhibitor of nuclear factor kappa-B kinase subunit beta (Homo sapiens, UniProt O14920)", "assay": "Inhibition of IKKbeta (unknown origin)"}, "[8]": {"biological_target": "Tyrosine-protein kinase Lck (Homo sapiens, UniProt P06239)", "sequence (P06239 whole entry)": "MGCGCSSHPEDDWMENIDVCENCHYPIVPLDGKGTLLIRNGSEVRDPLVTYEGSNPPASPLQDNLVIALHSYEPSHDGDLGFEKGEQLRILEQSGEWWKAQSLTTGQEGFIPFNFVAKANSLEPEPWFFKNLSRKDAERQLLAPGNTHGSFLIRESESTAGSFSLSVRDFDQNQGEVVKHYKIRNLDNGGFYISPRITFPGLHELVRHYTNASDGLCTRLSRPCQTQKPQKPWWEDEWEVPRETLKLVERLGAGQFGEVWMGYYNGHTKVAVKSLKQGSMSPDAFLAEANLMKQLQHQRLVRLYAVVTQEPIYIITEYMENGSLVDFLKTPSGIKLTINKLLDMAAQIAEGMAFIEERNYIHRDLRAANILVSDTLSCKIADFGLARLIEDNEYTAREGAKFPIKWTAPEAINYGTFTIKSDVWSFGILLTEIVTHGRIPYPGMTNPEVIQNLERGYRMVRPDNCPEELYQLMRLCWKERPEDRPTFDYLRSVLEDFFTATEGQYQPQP", "assay": "Inhibition of LCK (unknown origin)"}, "[9]": {"biological_target": "Receptor-type tyrosine-protein kinase FLT3 (Homo sapiens, UniProt P36888)", "sequence (P36888 whole entry)": "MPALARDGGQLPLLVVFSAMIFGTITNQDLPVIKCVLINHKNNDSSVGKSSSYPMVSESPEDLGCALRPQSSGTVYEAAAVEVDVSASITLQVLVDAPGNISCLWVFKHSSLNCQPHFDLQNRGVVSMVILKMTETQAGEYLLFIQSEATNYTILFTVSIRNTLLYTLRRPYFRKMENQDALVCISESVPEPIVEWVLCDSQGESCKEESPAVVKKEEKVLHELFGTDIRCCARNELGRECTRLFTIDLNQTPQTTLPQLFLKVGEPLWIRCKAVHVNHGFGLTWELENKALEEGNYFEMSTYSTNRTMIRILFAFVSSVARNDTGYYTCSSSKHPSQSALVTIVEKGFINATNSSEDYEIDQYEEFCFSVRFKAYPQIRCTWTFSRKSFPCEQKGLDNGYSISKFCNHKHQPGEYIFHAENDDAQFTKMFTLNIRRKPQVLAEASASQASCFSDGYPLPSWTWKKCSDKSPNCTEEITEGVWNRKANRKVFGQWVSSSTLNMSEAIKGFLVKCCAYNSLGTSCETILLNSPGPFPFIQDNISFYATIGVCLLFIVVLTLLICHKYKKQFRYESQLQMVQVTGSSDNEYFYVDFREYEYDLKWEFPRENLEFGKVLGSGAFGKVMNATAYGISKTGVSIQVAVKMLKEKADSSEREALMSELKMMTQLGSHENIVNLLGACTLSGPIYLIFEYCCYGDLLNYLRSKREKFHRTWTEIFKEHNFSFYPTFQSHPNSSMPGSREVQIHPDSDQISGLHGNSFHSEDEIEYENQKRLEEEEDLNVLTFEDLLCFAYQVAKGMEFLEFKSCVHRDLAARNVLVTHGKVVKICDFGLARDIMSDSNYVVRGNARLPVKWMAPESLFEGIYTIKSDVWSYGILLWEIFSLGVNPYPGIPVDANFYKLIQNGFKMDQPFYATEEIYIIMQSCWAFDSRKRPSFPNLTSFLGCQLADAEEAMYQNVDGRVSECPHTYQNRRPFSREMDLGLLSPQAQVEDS", "assay": "Inhibition of FLT3 (unknown origin)"}, "[10]": {"biological_target": "Ribosomal protein S6 kinase alpha-3 (Homo sapiens, UniProt P51812)", "assay": "Inhibition of RSK2 (unknown origin)"}, "[11]": {"biological_target": "T2, Mitogen-activated protein kinase 1 (Homo sapiens, UniProt P28482)", "T2 sequence (P28482 whole entry)": "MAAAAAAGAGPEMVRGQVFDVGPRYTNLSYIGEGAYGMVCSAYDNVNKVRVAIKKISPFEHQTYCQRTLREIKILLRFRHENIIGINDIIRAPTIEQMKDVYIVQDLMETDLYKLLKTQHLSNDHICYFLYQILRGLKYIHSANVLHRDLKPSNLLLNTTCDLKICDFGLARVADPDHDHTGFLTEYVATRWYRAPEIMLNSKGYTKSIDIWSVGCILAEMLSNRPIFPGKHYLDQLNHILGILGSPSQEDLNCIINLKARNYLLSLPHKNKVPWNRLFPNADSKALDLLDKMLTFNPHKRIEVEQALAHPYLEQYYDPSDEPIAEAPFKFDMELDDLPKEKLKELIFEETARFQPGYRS", "assay": "Inhibition of activated ERK2 (unknown origin) using IMAP peptide substrate after 30 mins by activated ERK2 assay", "method_in_brief": "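IMAP fluorescence-polarization assay. Started with 1 μM substrate peptide (100 nM fluorescein-labelled) and 30 μM ATP. Run 30 min, stopped with IMAP beads, read after 30 min. N = 2.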"}, "[12]": {"biological_target": "Dual specificity mitogen-activated protein kinase kinase 1 (Homo sapiens, UniProt Q02750)", "assay": "Inhibition of MEK1 (unknown origin)"}, "[13]": {"biological_target": "Serine/threonine-protein kinase B-raf (Homo sapiens, UniProt P15056)", "assay": "Inhibition of B-RAF (unknown origin)"}, "[14]": {"biological_target": "Serine/threonine-protein kinase Chk1 (Homo sapiens, UniProt O14757)", "assay": "Inhibition of CHK1 (unknown origin)"}, "[15]": {"biological_target": "Serine/threonine-protein kinase Nek2 (Homo sapiens, UniProt P51955)", "assay": "Inhibition of NEK2 (unknown origin)"}, "[16]": {"biological_target": "Tyrosine-protein kinase ABL1 (Homo sapiens, UniProt P00519)", "assay": "Inhibition of ABL (unknown origin)"}, "[17]": {"biological_target": "Serine/threonine-protein kinase PLK3 (Homo sapiens, UniProt Q9H4B4)", "sequence (Q9H4B4 whole entry)": "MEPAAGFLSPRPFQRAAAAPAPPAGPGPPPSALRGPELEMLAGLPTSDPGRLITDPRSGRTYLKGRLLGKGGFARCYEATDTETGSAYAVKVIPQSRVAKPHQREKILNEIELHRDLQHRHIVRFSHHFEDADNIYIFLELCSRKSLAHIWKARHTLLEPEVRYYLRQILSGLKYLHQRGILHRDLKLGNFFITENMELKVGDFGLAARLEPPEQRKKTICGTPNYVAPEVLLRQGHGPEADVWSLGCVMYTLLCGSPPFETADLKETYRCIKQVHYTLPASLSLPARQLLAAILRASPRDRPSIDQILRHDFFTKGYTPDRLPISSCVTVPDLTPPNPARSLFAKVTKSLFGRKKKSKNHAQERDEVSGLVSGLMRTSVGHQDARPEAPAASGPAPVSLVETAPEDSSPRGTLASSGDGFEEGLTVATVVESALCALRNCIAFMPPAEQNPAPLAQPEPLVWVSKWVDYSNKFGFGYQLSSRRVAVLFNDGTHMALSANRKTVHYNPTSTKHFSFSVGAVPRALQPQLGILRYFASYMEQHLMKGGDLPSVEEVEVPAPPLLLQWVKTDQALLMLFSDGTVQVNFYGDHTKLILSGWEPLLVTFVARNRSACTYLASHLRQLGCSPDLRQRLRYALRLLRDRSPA", "assay": "Inhibition of PLK3 (unknown origin)"}, "[18]": {"biological_target": "Rho-associated protein kinase 2 (Homo sapiens, UniProt O75116)", "assay": "Inhibition of ROCK2 (unknown origin)"}, "[19]": {"biological_target": "Glycogen synthase kinase-3 beta (Homo sapiens, UniProt P49841)", "assay": "Inhibition of GSK3beta (unknown origin)"}, "[20]": {"biological_target": "Protein kinase C alpha type (Homo sapiens, UniProt P17252)", "assay": "Inhibition of PKCA (unknown origin)"}, "[21]": {"biological_target": "Vascular endothelial growth factor receptor 1 (Homo sapiens, UniProt P17948)", "assay": "Inhibition of VEGFR1 (unknown origin)"}, "CHL-1": {"tested_on": "CHL-1", "assay": "Cytotoxicity against human CHL-1 cells expressing wild type BRAF after 3 days by proliferation assay", "assay_type": "functional, cell-based", "details": "CHL-1, 72 h"}, "[22]": {"biological_target": "Tyrosine-protein kinase JAK2 (Homo sapiens, UniProt O60674)", "sequence (O60674 whole entry)": "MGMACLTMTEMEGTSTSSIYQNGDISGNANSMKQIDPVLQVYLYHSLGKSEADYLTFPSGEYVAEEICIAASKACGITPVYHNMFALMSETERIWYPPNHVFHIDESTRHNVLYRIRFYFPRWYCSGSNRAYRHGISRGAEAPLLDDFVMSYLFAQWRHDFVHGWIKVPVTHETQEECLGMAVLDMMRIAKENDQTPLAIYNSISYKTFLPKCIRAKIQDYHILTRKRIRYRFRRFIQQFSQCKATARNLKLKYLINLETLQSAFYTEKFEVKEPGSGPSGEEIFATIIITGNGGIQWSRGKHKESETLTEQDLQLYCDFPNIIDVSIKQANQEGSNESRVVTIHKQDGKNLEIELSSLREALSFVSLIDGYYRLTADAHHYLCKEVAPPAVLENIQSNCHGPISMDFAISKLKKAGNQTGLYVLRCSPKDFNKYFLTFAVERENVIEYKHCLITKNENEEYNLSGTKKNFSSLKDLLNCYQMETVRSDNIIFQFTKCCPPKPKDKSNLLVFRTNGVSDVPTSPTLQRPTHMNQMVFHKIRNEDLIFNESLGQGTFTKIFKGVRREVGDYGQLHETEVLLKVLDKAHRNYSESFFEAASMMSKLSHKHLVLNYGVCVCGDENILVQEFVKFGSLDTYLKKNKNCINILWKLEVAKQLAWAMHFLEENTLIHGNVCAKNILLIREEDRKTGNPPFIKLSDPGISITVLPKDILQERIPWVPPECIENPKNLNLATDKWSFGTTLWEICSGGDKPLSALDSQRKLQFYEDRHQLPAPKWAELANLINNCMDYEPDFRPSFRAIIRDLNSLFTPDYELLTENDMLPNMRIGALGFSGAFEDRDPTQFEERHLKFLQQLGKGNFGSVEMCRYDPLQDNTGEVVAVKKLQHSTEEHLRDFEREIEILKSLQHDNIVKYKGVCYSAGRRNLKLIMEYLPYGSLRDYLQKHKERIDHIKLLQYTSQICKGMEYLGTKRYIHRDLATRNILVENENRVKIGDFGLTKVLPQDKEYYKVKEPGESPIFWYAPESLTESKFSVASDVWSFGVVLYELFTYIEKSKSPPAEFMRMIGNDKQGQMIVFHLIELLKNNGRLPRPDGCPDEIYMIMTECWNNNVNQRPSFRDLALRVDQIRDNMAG", "assay": "Inhibition of JAK2 (unknown origin)"}, "[23]": {"assay": "Cytotoxicity against human A375SM cells expressing BRAF mutant after 3 days by proliferation assay", "assay_type": "functional, cell-based", "details": "A375-SM, 72 h", "method_in_brief": "(§1)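 A2058, Colo-205 (2000 cells/well) or A375SM (1500 cells/well) in RPMI1640 with 10% FBS and penicillin–streptomycin, on collagen-coated plates. Cells attach for 2 h, then compound is added in DMSO (final 1.0% or 0.1%). Incubated 3 days at 37 °C, 5% CO2. Viability read by CellTiter-Glo luminescence.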"}, "[24]": {"biological_target": "Serine/threonine-protein kinase 3 (Homo sapiens, UniProt Q13188)", "assay": "Inhibition of MST2 (unknown origin)"}, "Ephrin type-B receptor 4": {"biological_target": "Ephrin type-B receptor 4 (Homo sapiens, UniProt P54760)", "assay": "Inhibition of EPHB4 (unknown origin)"}, "[25]": {"biological_target": "Casein kinase I isoform delta (Homo sapiens, UniProt P48730)", "sequence (P48730 whole entry, canonical isoform)": "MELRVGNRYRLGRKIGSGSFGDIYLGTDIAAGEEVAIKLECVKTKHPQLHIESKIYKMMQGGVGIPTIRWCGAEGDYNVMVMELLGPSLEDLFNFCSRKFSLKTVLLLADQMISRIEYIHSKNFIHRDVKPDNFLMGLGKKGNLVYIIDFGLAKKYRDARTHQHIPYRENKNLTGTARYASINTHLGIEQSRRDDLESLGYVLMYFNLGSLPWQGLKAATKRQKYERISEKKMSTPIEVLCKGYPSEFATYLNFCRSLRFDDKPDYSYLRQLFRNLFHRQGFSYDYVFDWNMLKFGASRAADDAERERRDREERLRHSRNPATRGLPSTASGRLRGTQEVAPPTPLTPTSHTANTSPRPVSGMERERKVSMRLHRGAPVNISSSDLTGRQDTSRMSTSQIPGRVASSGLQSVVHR", "assay": "Inhibition of CSNK1D (unknown origin)"}, "[26]": {"biological_target": "T2, Mitogen-activated protein kinase 1", "assay": "Binding to phosphorylated ERK2 (unknown origin) by temperature dependent fluorescence (TdF) assay"}, "[27]": {"biological_target": "Cyclin-dependent kinase 6 (Homo sapiens, UniProt Q00534)", "assay": "Inhibition of CDK6 (unknown origin)"}, "[28]": {"biological_target": "T2, Mitogen-activated protein kinase 1", "assay": "Binding to unphosphorylated ERK2 (unknown origin) by temperature dependent fluorescence (TdF) assay"}, "[29]": {"biological_target": "Insulin-like growth factor 1 receptor (Homo sapiens, UniProt P08069)", "assay": "Inhibition of IGF1R (unknown origin)"}, "[30]": {"biological_target": "RAC-alpha serine/threonine-protein kinase (Homo sapiens, UniProt P31749)", "assay": "Inhibition of AKT1 (unknown origin)"}, "A2058 [31]": {"tested_on": "A2058", "assay": "Inhibition of RSK phosphorylation in human A2058 cells after 4 hrs by immunoblotting analysis", "assay_type": "cell-based"}, "[32]": {"biological_target": "Hepatocyte growth factor receptor (Homo sapiens, UniProt P08581)", "assay": "Inhibition of MET (unknown origin)"}, "[33]": {"biological_target": "Epidermal growth factor receptor (Homo sapiens, UniProt P00533)", "assay": "Inhibition of EGFR (unknown origin)"}, "[34]": {"biological_target": "Mitogen-activated protein kinase 3 (Homo sapiens) (UniProt P27361)", "assay": "Inhibition of ERK1 phosphorylation in human A2058 cells after 4 hrs by immunoblotting analysis", "assay_type": "cell-based", "method_in_brief": "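A2058 cells treated 4 h at 37 °C with 0–10000 nM compound (150, 312, 625, 1250, 2500, 5000, 10000 nM). Equal-protein lysates immunoblotted for phospho-ERK1,2 and total ERK1,2, developed by ECL. A MEK inhibitor serves as positive control.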"}, "[35]": {"biological_target": "Cyclin-dependent kinase 2 (Homo sapiens, UniProt P24941)", "assay": "Inhibition of CDK2 (unknown origin)"}, "COLO 205": {"tested_on": "COLO 205", "assay": "Cytotoxicity against human COLO205 cells expressing BRAF mutant after 3 days by proliferation assay", "assay_type": "functional, cell-based", "details": "COLO 205, 72 h", "method_in_brief": "as §1"}, "[36]": {"biological_target": "Cyclin-dependent kinase 4 (Homo sapiens, UniProt P11802)", "assay": "Inhibition of CDK4 (unknown origin)"}, "A2058 [37]": {"tested_on": "A2058", "assay": "Cytotoxicity against human A2058 cells expressing BRAF mutant after 3 days by proliferation assay", "assay_type": "functional, cell-based", "details": "A2058, 72 h", "method_in_brief": "as §1"}}, "note": "Calls of active or inactive are those of the source. No cut-off for these calls is given here.", "data": [{"smiles": "CC(=O)c1ccc(N2CCN(C(=O)CN3CC[C@@H](C(=O)Nc4ccc(O)c(Cl)c4)C3)CC2)cc1", "values": [{"measurement": "IC50", "setting": "[1]", "result": 0.36, "unit": "µM"}, {"measurement": "Activity", "setting": "[2]", "result": "inactive"}, {"measurement": "IC50", "setting": "[3]", "result": "> 30", "unit": "µM"}, {"measurement": "Activity", "setting": "[4]", "result": "inactive"}, {"measurement": "IC50", "setting": "[5]", "result": "> 30", "unit": "µM"}, {"measurement": "IC50", "setting": "[6]", "result": "> 50", "unit": "µM"}, {"measurement": "IC50", "setting": "[7]", "result": "> 30", "unit": "µM"}, {"measurement": "IC50", "setting": "[8]", "result": "> 30", "unit": "µM"}, {"measurement": "IC50", "setting": "[9]", "result": "> 30", "unit": "µM"}, {"measurement": "IC50", "setting": "[10]", "result": 27, "unit": "µM"}, {"measurement": "IC50", "setting": "[11]", "result": 2.6, "unit": "µM"}, {"measurement": "IC50", "setting": "[12]", "result": "> 20", "unit": "µM"}, {"measurement": "IC50", "setting": "[13]", "result": "> 30", "unit": "µM"}, {"measurement": "IC50", "setting": "[14]", "result": "> 30", "unit": "µM"}, {"measurement": "IC50", "setting": "[15]", "result": "> 30", "unit": "µM"}, {"measurement": "IC50", "setting": "[16]", "result": "> 30", "unit": "µM"}, {"measurement": "IC50", "setting": "[17]", "result": "> 30", "unit": "µM"}, {"measurement": "IC50", "setting": "[18]", "result": "> 30", "unit": "µM"}, {"measurement": "IC50", "setting": "[19]", "result": "> 50", "unit": "µM"}, {"measurement": "IC50", "setting": "[20]", "result": "> 30", "unit": "µM"}, {"measurement": "IC50", "setting": "[21]", "result": "> 50", "unit": "µM"}, {"measurement": "IC50", "setting": "CHL-1", "result": "> 100", "unit": "µM"}, {"measurement": "IC50", "setting": "[22]", "result": "> 30", "unit": "µM"}, {"measurement": "IC50", "setting": "[23]", "result": 11.5, "unit": "µM"}, {"measurement": "IC50", "setting": "[24]", "result": "> 30", "unit": "µM"}, {"measurement": "IC50", "setting": "Ephrin type-B receptor 4", "result": "> 30", "unit": "µM"}, {"measurement": "IC50", "setting": "[25]", "result": "> 30", "unit": "µM"}, {"measurement": "Kd", "setting": "[26]", "result": 0.14, "unit": "µM"}, {"measurement": "IC50", "setting": "[27]", "result": "> 50", "unit": "µM"}, {"measurement": "Kd", "setting": "[28]", "result": 0.05, "unit": "µM"}, {"measurement": "IC50", "setting": "[29]", "result": "> 30", "unit": "µM"}, {"measurement": "IC50", "setting": "[30]", "result": "> 30", "unit": "µM"}, {"measurement": "inhibition", "setting": "A2058 [31]", "result": "Dose-dependent effect"}, {"measurement": "IC50", "setting": "[32]", "result": "> 30", "unit": "µM"}, {"measurement": "IC50", "setting": "[33]", "result": "> 50", "unit": "µM"}, {"measurement": "inhibition", "setting": "[34]", "result": "Dose-dependent effect"}, {"measurement": "IC50", "setting": "[35]", "result": "> 50", "unit": "µM"}, {"measurement": "IC50", "setting": "COLO 205", "result": 10.8, "unit": "µM"}, {"measurement": "IC50", "setting": "[36]", "result": "> 50", "unit": "µM"}, {"measurement": "IC50", "setting": "A2058 [37]", "result": 28.8, "unit": "µM"}]}]}
